Experimental data as given in ChEMBL document CHEMBL1275433 (Antimicrob Agents Chemother, 2008).
pIC50: −log10 of the molar value. Values after ≈ are worked out from the molar mass of the structure shown.

Key:
[1] = target: DNA gyrase subunit A/DNA gyrase subunit B (Mycobacterium tuberculosis (strain ATCC 25618 / H37Rv), UniProt P9WG45+P9WG47); experiment: Inhibition of Mycobacterium tuberculosis DNA gyrase GyrA/GyrB; format: protein-complex assay
Outline: (§1)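 Enzyme unit: protein needed for 50% supercoiling of 0.4 μg relaxed pBR322 DNA in 1 h at 37°C. Wild-type and mutant enzymes assayed in parallel on the same day under identical conditions. Repeated two to four times; representative values reported.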

[2] = target: DNA gyrase subunit A/DNA gyrase subunit B (Mycobacterium tuberculosis (strain ATCC 25618 / H37Rv)) (UniProt P9WG45+P9WG47)
DNA gyrase = DNA gyrase (Escherichia coli, UniProt P0AES4+P0AES6); experiment: Inhibition of Escherichia coli DNA gyrase GyrA/GyrB; format: protein-complex assay; outline: as §1
Enterococcus faecalis [3] = experiment: Antimicrobial activity against Enterococcus faecalis harboring DNA gyrase GyrB QRDR; format: functional
Pseudomonas aeruginosa [4] = experiment: Antimicrobial activity against Pseudomonas aeruginosa harboring DNA gyrase GyrB QRDR; format: functional, organism-based
Helicobacter pylori [5] = experiment: Antimicrobial activity against Helicobacter pylori harboring DNA gyrase GyrB QRDR; format: functional
Bacteroides fragilis [6] = experiment: Antimicrobial activity against Bacteroides fragilis harboring DNA gyrase GyrA QRDR; format: functional
Methylovorus [7] = experiment: Antimicrobial activity against Methylovorus sp. harboring DNA gyrase GyrB QRDR; format: functional
Streptococcus pneumoniae [8] = experiment: Antimicrobial activity against Streptococcus pneumoniae harboring DNA gyrase GyrB QRDR; format: functional, organism-based
Borrelia burgdorferi [9] = experiment: Antimicrobial activity against Borrelia burgdorferi harboring DNA gyrase GyrB QRDR; format: functional; details: Borreliella burgdorferi
Enterococcus faecalis [10] = experiment: Antimicrobial activity against Enterococcus faecalis harboring DNA gyrase GyrA QRDR; format: functional
[11] = target: DNA gyrase (Escherichia coli) (UniProt P0AES6+P0AES4)
Staphylococcus aureus [12] = experiment: Antimicrobial activity against Staphylococcus aureus harboring DNA gyrase GyrB QRDR; format: functional, organism-based
Borrelia burgdorferi [13] = experiment: Antimicrobial activity against Borrelia burgdorferi harboring DNA gyrase GyrA QRDR; format: functional; details: Borreliella burgdorferi
[14] = tested on: Mycolicibacterium fortuitum; experiment: Antimicrobial activity against Mycobacterium fortuitum harboring DNA gyrase GyrB QRDR; format: functional, organism-based
Methylovorus [15] = experiment: Antimicrobial activity against Methylovorus sp. harboring DNA gyrase GyrA QRDR; format: functional
Bacteroides fragilis [16] = experiment: Antimicrobial activity against Bacteroides fragilis harboring DNA gyrase GyrB QRDR; format: functional
[17] = tested on: Mycolicibacterium smegmatis; experiment: Antimicrobial activity against Mycobacterium smegmatis harboring DNA gyrase GyrB QRDR; format: functional, organism-based
[18] = tested on: Mycolicibacterium fortuitum; experiment: Antimicrobial activity against Mycobacterium fortuitum harboring DNA gyrase GyrA QRDR; format: functional, organism-based
Bacillus subtilis [19] = experiment: Antimicrobial activity against Bacillus subtilis harboring DNA gyrase GyrB QRDR; format: functional
Klebsiella oxytoca [20] = experiment: Antimicrobial activity against Klebsiella oxytoca harboring DNA gyrase GyrB QRDR; format: functional
Ehrlichia chaffeensis [21] = experiment: Antimicrobial activity against Ehrlichia chaffeensis harboring DNA gyrase GyrB QRDR; format: functional
Neisseria gonorrhoeae [22] = experiment: Antimicrobial activity against Neisseria gonorrhoeae harboring DNA gyrase GyrA QRDR; format: functional
Streptococcus pneumoniae [23] = experiment: Antimicrobial activity against Streptococcus pneumoniae harboring DNA gyrase GyrA QRDR; format: functional, organism-based
Klebsiella oxytoca [24] = experiment: Antimicrobial activity against Klebsiella oxytoca harboring DNA gyrase GyrA QRDR; format: functional
Haemophilus influenzae [25] = experiment: Antimicrobial activity against Haemophilus influenzae harboring DNA gyrase GyrA QRDR; format: functional
Ehrlichia chaffeensis [26] = experiment: Antimicrobial activity against Ehrlichia chaffeensis harboring DNA gyrase GyrA QRDR; format: functional
Salmonella typhimurium [27] = experiment: Antimicrobial activity against Salmonella enterica Typhimurium harboring DNA gyrase GyrB QRDR; format: functional, Salmonella enterica subsp. enterica serovar Typhimurium
Pseudomonas aeruginosa [28] = experiment: Antimicrobial activity against Pseudomonas aeruginosa harboring DNA gyrase GyrA QRDR; format: functional, organism-based
Helicobacter pylori [29] = experiment: Antimicrobial activity against Helicobacter pylori 1 harboring DNA gyrase GyrA QRDR; format: functional
Neisseria gonorrhoeae [30] = experiment: Antimicrobial activity against Neisseria gonorrhoeae harboring DNA gyrase GyrB QRDR; format: functional
Salmonella typhimurium [31] = experiment: Antimicrobial activity against Salmonella enterica Typhimurium harboring DNA gyrase GyrA QRDR; format: functional, Salmonella enterica subsp. enterica serovar Typhimurium
Staphylococcus aureus [32] = experiment: Antimicrobial activity against Staphylococcus aureus harboring DNA gyrase GyrA QRDR; format: functional, organism-based
Helicobacter pylori [33] = experiment: Antimicrobial activity against Helicobacter pylori 2 harboring DNA gyrase GyrA QRDR; format: functional
[34] = tested on: Mycolicibacterium smegmatis; experiment: Antimicrobial activity against Mycobacterium smegmatis harboring DNA gyrase GyrA QRDR; format: functional, organism-based
Bacillus subtilis [35] = experiment: Antimicrobial activity against Bacillus subtilis harboring DNA gyrase GyrA QRDR; format: functional
Escherichia coli [36] = experiment: Antimicrobial activity against Escherichia coli harboring DNA gyrase GyrB QRDR; format: functional, organism-based
Haemophilus influenzae [37] = experiment: Antimicrobial activity against Haemophilus influenzae harboring DNA gyrase GyrB QRDR; format: functional
Escherichia coli [38] = experiment: Antimicrobial activity against Escherichia coli harboring DNA gyrase GyrA QRDR; format: functional, organism-based

Sequence of DNA gyrase subunit A/DNA gyrase subunit B (P9WG45 whole entry): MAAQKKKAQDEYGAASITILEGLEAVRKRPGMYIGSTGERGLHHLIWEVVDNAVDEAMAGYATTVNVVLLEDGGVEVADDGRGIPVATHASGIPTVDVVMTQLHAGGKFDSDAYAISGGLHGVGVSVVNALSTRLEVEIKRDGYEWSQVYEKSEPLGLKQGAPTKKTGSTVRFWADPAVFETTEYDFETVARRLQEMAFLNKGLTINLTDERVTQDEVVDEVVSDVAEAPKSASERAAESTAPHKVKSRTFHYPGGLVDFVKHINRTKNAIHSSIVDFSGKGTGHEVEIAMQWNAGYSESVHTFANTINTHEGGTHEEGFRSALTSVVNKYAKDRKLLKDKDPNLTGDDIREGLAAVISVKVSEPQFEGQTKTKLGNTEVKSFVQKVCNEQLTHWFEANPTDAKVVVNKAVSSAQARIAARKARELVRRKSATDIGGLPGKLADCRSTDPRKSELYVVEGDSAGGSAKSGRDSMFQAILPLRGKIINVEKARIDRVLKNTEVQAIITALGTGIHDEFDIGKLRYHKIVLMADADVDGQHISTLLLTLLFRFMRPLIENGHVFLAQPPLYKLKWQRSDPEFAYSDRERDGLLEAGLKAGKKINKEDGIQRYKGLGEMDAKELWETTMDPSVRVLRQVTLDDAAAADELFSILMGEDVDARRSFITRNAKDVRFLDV
Sequence of DNA gyrase subunit A/DNA gyrase subunit B (P9WG47 whole entry): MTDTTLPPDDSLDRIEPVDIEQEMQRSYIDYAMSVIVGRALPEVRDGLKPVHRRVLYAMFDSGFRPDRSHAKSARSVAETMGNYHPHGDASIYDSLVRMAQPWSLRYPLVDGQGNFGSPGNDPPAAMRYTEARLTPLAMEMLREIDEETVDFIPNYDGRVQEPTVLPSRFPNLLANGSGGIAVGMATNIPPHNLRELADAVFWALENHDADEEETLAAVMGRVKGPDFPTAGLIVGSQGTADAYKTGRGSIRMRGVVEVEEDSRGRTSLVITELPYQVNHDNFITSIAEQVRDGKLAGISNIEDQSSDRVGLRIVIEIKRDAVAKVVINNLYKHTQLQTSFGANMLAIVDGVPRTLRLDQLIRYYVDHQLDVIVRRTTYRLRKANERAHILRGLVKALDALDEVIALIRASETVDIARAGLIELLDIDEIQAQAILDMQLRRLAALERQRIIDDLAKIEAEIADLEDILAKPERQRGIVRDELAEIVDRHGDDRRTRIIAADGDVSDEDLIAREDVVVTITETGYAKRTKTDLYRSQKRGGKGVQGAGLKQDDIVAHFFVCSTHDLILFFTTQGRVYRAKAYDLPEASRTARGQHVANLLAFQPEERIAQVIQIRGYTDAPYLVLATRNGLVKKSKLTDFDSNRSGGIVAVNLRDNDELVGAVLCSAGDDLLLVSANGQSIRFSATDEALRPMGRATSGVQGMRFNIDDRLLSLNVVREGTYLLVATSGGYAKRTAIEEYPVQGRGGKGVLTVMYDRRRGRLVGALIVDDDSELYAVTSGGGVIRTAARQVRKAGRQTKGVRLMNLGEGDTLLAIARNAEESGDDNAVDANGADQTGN

Work on `CCn1cc(C(=O)O)c(=O)c2ccc(C)nc21` [NALIDIXIC ACID] yielded a pIC50 [1] of 2.32.

Molecule `COc1c(N2C[C@@H]3CCCN[C@@H]3C2)c(F)cc2c(=O)c(C(=O)O)cn(C3CC3)c12` [MOXIFLOXACIN] has a CC25 [2] of 2 µM.

In the case of `CCn1cc(C(=O)O)c(=O)c2cc(F)c(N3CCNCC3)nc21` [ENOXACIN], the pIC50 [1] was 3.81 and the pIC50 (DNA gyrase) was 4.85.

Molecule `CC1COc2c(N3CCN(C)CC3)c(F)cc3c(=O)c(C(=O)O)cn1c23` (centres undefined) [OFLOXACIN] has an MIC50 (Enterococcus faecalis [3]) of 1 µg/mL (≈ 2.77 µM), an IC50 (Pseudomonas aeruginosa [4]) of 0.5 µg/mL (≈ 1.38 µM) and an MIC50 (Pseudomonas aeruginosa [4]) of 0.25 µg/mL (≈ 0.692 µM). The MIC50 (Helicobacter pylori [5]) was 0.25 µg/mL (≈ 0.692 µM), the MIC50 (Bacteroides fragilis [6]) was 4 µg/mL (≈ 11.1 µM) and the pIC50 [1] was 4.55. It also gave an MIC50 (Methylovorus [7]) of 0.8 µg/mL (≈ 2.21 µM), an IC50 (Streptococcus pneumoniae [8]) of 40 µg/mL (≈ 111 µM) and an MIC50 (Streptococcus pneumoniae [8]) of 1 µg/mL (≈ 2.77 µM). The MIC50 (Borrelia burgdorferi [9]) was 8 µg/mL (≈ 22.1 µM), the MIC50 (Enterococcus faecalis [10]) was 1 µg/mL (≈ 2.77 µM) and the CC25 [11] was 0.2 µM. For the same molecule, the IC50 (Staphylococcus aureus [12]) was 10 µg/mL (≈ 27.7 µM), the MIC50 (Staphylococcus aureus [12]) was 0.5 µg/mL (≈ 1.38 µM) and the MIC50 (Borrelia burgdorferi [13]) was 8 µg/mL (≈ 22.1 µM). For the same molecule, the IC50 [14] was 1 µg/mL (≈ 2.77 µM), the MIC50 [14] was 0.06 µg/mL (≈ 0.166 µM) and the MIC50 (Methylovorus [15]) was 0.8 µg/mL (≈ 2.21 µM). It also gave an MIC50 (Bacteroides fragilis [16]) of 4 µg/mL (≈ 11.1 µM), an IC50 [17] of 10 µg/mL (≈ 27.7 µM) and an MIC50 [17] of 1 µg/mL (≈ 2.77 µM). It also gave an IC50 [18] of 1 µg/mL (≈ 2.77 µM), an MIC50 [18] of 0.06 µg/mL (≈ 0.166 µM) and an MIC50 (Bacillus subtilis [19]) of 0.12 µg/mL (≈ 0.332 µM). For the same molecule, the MIC50 (Klebsiella oxytoca [20]) was 0.01 µg/mL (≈ 0.0277 µM), the MIC50 (Ehrlichia chaffeensis [21]) was 16 µg/mL (≈ 44.3 µM) and the MIC50 (Neisseria gonorrhoeae [22]) was 0.008 µg/mL (≈ 0.0221 µM). It also gave an IC50 (Streptococcus pneumoniae [23]) of 40 µg/mL (≈ 111 µM), an MIC50 (Streptococcus pneumoniae [23]) of 1 µg/mL (≈ 2.77 µM) and an MIC50 (Klebsiella oxytoca [24]) of 0.01 µg/mL (≈ 0.0277 µM). The MIC50 (Haemophilus influenzae [25]) was 0.01 µg/mL (≈ 0.0277 µM), the MIC50 (Ehrlichia chaffeensis [26]) was 16 µg/mL (≈ 44.3 µM) and the MIC50 (Salmonella typhimurium [27]) was 0.01 µg/mL (≈ 0.0277 µM). For the same molecule, the IC50 (Pseudomonas aeruginosa [28]) was 0.5 µg/mL (≈ 1.38 µM), the MIC50 (Pseudomonas aeruginosa [28]) was 0.25 µg/mL (≈ 0.692 µM) and the MIC50 (Helicobacter pylori [29]) was 0.06 µg/mL (≈ 0.166 µM). The MIC50 (Neisseria gonorrhoeae [30]) was 0.008 µg/mL (≈ 0.0221 µM), the MIC50 (Salmonella typhimurium [31]) was 0.01 µg/mL (≈ 0.0277 µM) and the IC50 (Staphylococcus aureus [32]) was 10 µg/mL (≈ 27.7 µM). It also gave an MIC50 (Staphylococcus aureus [32]) of 0.5 µg/mL (≈ 1.38 µM), an MIC50 (Helicobacter pylori [33]) of 0.25 µg/mL (≈ 0.692 µM) and an IC50 [34] of 10 µg/mL (≈ 27.7 µM). The MIC50 [34] was 1 µg/mL (≈ 2.77 µM), the CC25 [2] was 7 µM and the MIC50 (Bacillus subtilis [35]) was 0.12 µg/mL (≈ 0.332 µM). For the same molecule, the IC50 (Escherichia coli [36]) was 0.3 µg/mL (≈ 0.83 µM), the MIC50 (Escherichia coli [36]) was 0.01 µg/mL (≈ 0.0277 µM) and the MIC50 (Haemophilus influenzae [37]) was 0.012 µg/mL (≈ 0.0332 µM). For the same molecule, the IC50 (Escherichia coli [38]) was 0.3 µg/mL (≈ 0.83 µM) and the MIC50 (Escherichia coli [38]) was 0.01 µg/mL (≈ 0.0277 µM).
